Drawing on PubChem BioAssay, this text covers GFP response vs DMSO, GFP response relative to DMSO and GFP response, % of DMSO for 17 compounds.

The nature of assay [1]: RPL19A-GFP modulators, yeast TOR pathway, confirmation, cell-based, S. cerevisiae, flow cytometry, cherry picks, mother/daughter gates (AID 2270;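 active = GFP response below 50% of the DMSO control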). The conditions noted are these: S. cerevisiae RPL19A-GFP strain, 3 h, at 10 µM, stronger effect = lower value, 100 = same GFP as DMSO wells. On the technique in general: Flow cytometry measures light scatter and fluorescence of single cells or particles in a stream.

Assay [2] in a line: LAP4-GFP expression modulators in yeast, confirmation, cell-based, cherry picks, flow cytometry, mother/daughter gates (AID 2271;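 active = GFP response above 150% of the DMSO control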;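 note: ratio of sample to DMSO plate mean so 100% equals DMSO level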). The conditions noted are these: S. cerevisiae LAP4-GFP strain, 3 h, at 10 µM, stronger effect = higher value, 100 means same as DMSO control. The method, boiled down:
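System: Alexa 633-stained baker's yeast GFP-fusion strain; quantity: 0.2 OD600 cells; timing: compound exposure 3 h at 30 °C, end-over-end rotation; detection: HT flow cytometry, GFP fluorescence channel; measure: per-gate (all, mother, daughter) GFP response vs DMSO; control set: DMSO-only negative wells, rapamycin 400 ng/mL positive wells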

The nature of assay [3]: modulators of MEP2-GFP levels in yeast, confirmation, S. cerevisiae, flow cytometry GFP, cherry picks (AID 2272;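 active = GFP response above 150% of the DMSO control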;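 note: ratio of well signal to plate DMSO mean so 100% equals DMSO level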). To be noted: S. cerevisiae MEP2-GFP strain, 3 h, at 10 µM, stronger effect = higher value.
Assay [4] is described as follows: AGP1-GFP expression modulators, hit retest, confirmation, cell-based, flow cytometry, S. cerevisiae, cherry picks (AID 2273).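 Note: median GFP channel fluorescence over the whole cell population gate.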 To be noted: S. cerevisiae AGP1-GFP strain, 3 h, at 10 µM.
Assay [5] in a line: modulators of CIT2-GFP expression in yeast, confirmation, S. cerevisiae, GFP fusion, cherry picks, mother/daughter gates (AID 2274). To be noted: S. cerevisiae CIT2-GFP strain, flow cytometry, 3 h, at 10 µM, stronger effect = higher value.
Setting [6] is: measured here: daughter cell gate.
Setting [7] is: measured here: mother cell gate.
Where [8] appears, read: measured here: daughter cell gate response.
[9] abbreviates: measured here: mother cell gate response.

SMILES strings stand for the structures. The source made the active and inactive calls.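 Rule for the calls, unless noted: active = GFP response above 150% of the DMSO level; inconclusive = fewer than 70 events counted for a yeast strain; inactive = the rest.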

As for `Cc1ccc(C(=O)Nc2nnc(CC(=O)N/N=C/c3ccc(O)c(O)c3)s2)cc1`, the GFP response vs DMSO is 97.8% (inactive) in assay [1], 99% in assay [1] (setting [6]), 95.9% in assay [1] (setting [7]) and 103% (inactive) in assay [3]. For the same compound, the figures for the GFP response relative to DMSO in assay [2], in assay [2] (setting [8]) and in assay [2] (setting [9]) were 94.1% (inactive), 92.9% and 95.4%, respectively. Moreover, the GFP response, % of DMSO in assay [4] was 104% (inactive); in assay [5], 103% (inactive); in assay [5] (setting [6]), 103%; in assay [5] (setting [7]), 104%.
Turning to `O=C(O)COc1c(-c2ccc(Cl)cc2)oc2ccccc2c1=O`, the GFP response vs DMSO in assay [1] is 97% (inactive); in assay [1] (setting [6]) it was 95.4%; in assay [1] (setting [7]), 97.9%; in assay [3], 102% (inactive). The results for the GFP response relative to DMSO in assay [2], in assay [2] (setting [8]) and in assay [2] (setting [9]) were 99.2% (inactive), 99.2% and 99.3%, respectively. Moreover, the GFP response, % of DMSO is 96% (inactive) in assay [4], 96.9% (inactive) in assay [5], 97.2% in assay [5] (setting [6]) and 96.1% in assay [5] (setting [7]).
With `COc1ccc(NC(=O)CCc2nc(-c3ccccc3F)no2)cc1`, the GFP response vs DMSO is 95.6% (inactive) in assay [1], 95.9% in assay [1] (setting [6]), 93.1% in assay [1] (setting [7]) and 101% (inactive) in assay [3]. For the same compound, the GFP response relative to DMSO in assay [2] was 106% (inactive); in assay [2] (setting [8]), 101%; in assay [2] (setting [9]), 106%. The GFP response, % of DMSO was 97.7% (inactive) in assay [4], 97.2% (inactive) in assay [5], 95.8% in assay [5] (setting [6]) and 94.9% in assay [5] (setting [7]).
Regarding `COc1ccc(C(=O)Nc2c(N)nc[nH]c2=O)cc1`, the GFP response vs DMSO in assay [1] is 102% (inactive); in assay [1] (setting [6]) it was 99.3%; in assay [1] (setting [7]), 99%; in assay [3] it was 105% (inactive). Also, the GFP response relative to DMSO was 97% (inactive) in assay [2], 97.5% in assay [2] (setting [8]) and 97.3% in assay [2] (setting [9]). For the same compound, the GFP response, % of DMSO in assay [4] is 103% (inactive); in assay [5], 105% (inactive); in assay [5] (setting [6]), 103%; in assay [5] (setting [7]), 102%.
Regarding `CC(=O)Nc1ccc(NC(=O)CSc2ncc(C(=O)Nc3ccccc3)c(=O)n2C)cc1`, the GFP response vs DMSO is 96.6% (inactive) in assay [1], 97.1% in assay [1] (setting [6]), 99.1% in assay [1] (setting [7]) and 96.8% (inactive) in assay [3]. In addition, the GFP response relative to DMSO was 97% (inactive) in assay [2], 97.5% in assay [2] (setting [8]) and 97.3% in assay [2] (setting [9]). Also, the GFP response, % of DMSO in assay [4] was 103% (inactive); in assay [5] it was 105% (inactive); in assay [5] (setting [6]) it was 103%; in assay [5] (setting [7]), 104%.
For the compound `Cc1cccc2nc(-c3cccnc3)c(NCCC(C)C)n12`, the GFP response vs DMSO in assay [1] was 98.8% (inactive); in assay [1] (setting [6]), 99.8%; in assay [1] (setting [7]), 99.6%; in assay [3], 107% (inactive). The GFP response relative to DMSO in assay [2] was 89% (inactive); in assay [2] (setting [8]), 89.5%; in assay [2] (setting [9]), 92.1%. Also, the GFP response, % of DMSO in assay [4] is 98.5% (inactive); in assay [5], 96.5% (inactive); in assay [5] (setting [6]) it was 99.7%; in assay [5] (setting [7]) it was 94.4%.
Take `O=C(OCC(=O)N1CCN(C(=O)c2ccco2)CC1)c1cc(-c2cccc(Br)c2)nc2ccccc12`: the GFP response vs DMSO in assay [1] is 80.3% (inactive); in assay [1] (setting [6]), 75.5%; in assay [1] (setting [7]), 76.9%; in assay [3] it was 125% (inactive). Further, the GFP response relative to DMSO is 139% (inactive) in assay [2], 117% in assay [2] (setting [8]) and 144% in assay [2] (setting [9]). Also, the GFP response, % of DMSO in assay [4] was 127% (inactive); in assay [5] it was 128% (inactive); in assay [5] (setting [6]), 114%; in assay [5] (setting [7]) it was 125%.
Consider `COc1cc(NC(=O)c2ccc(Br)cc2)ccc1NC(=O)c1cc2ccccc2o1`, for which the GFP response vs DMSO in assay [1] is 99.9% (inactive); in assay [1] (setting [6]) it was 99%; in assay [1] (setting [7]), 100%; in assay [3], 100% (inactive). In addition, the GFP response relative to DMSO was 96.2% (inactive) in assay [2], 98.7% in assay [2] (setting [8]) and 98.3% in assay [2] (setting [9]). Moreover, the GFP response, % of DMSO in assay [4] is 95.7% (inactive); in assay [5], 96.5% (inactive); in assay [5] (setting [6]) it was 96.5%; in assay [5] (setting [7]), 97.7%.
With `CC1CN(c2nc3ccccn3c(=O)c2/C=C(\C#N)C(=O)N2CCOCC2)CC(C)O1` (configuration not stated), the GFP response vs DMSO in assay [1] is 98.5% (inactive); in assay [1] (setting [6]), 99.3%; in assay [1] (setting [7]), 98.4%; in assay [3], 101% (inactive). The GFP response relative to DMSO in assay [2] was 102% (inactive); in assay [2] (setting [8]), 97.5%; in assay [2] (setting [9]), 104%. The GFP response, % of DMSO was 95% (inactive) in assay [4], 100% (inactive) in assay [5], 99.3% in assay [5] (setting [6]) and 102% in assay [5] (setting [7]).
For `Cc1ccc(N2C3=C(C(=O)CC(C)(C)C3)C(c3cn(C)nc3C)C3=C2CC(C)(C)CC3=O)cc1`, the GFP response vs DMSO is 105% (inactive) in assay [1], 102% in assay [1] (setting [6]), 104% in assay [1] (setting [7]) and 131% (inactive) in assay [3]. The GFP response relative to DMSO in assay [2] was 119% (inactive); in assay [2] (setting [8]) it was 122%; in assay [2] (setting [9]), 117%. The GFP response, % of DMSO is 103% (inactive) in assay [4], 134% (inactive) in assay [5], 132% in assay [5] (setting [6]) and 132% in assay [5] (setting [7]).
For `Cc1cccc(CS(=O)(=O)c2ncc(Cl)c(C(=O)Nc3c(C)cccc3C)n2)c1`, the GFP response vs DMSO in assay [1] was 106% (inactive); in assay [1] (setting [6]) it was 98.6%; in assay [1] (setting [7]) it was 107%; in assay [3], 105% (inactive). Further, the GFP response relative to DMSO in assay [2] is 106% (inactive); in assay [2] (setting [8]), 101%; in assay [2] (setting [9]), 107%. Also, the GFP response, % of DMSO in assay [4] was 99.4% (inactive); in assay [5], 100% (inactive); in assay [5] (setting [6]) it was 97.4%; in assay [5] (setting [7]), 101%.
Take `S=C(Sc1ccc(Cl)cc1)Sc1ccc(Cl)cc1`: the GFP response vs DMSO was 97.6% (inactive) in assay [1], 93.2% in assay [1] (setting [6]), 95.1% in assay [1] (setting [7]) and 112% (inactive) in assay [3]. In addition, the GFP response relative to DMSO was 112% (inactive) in assay [2], 108% in assay [2] (setting [8]) and 115% in assay [2] (setting [9]). Moreover, the GFP response, % of DMSO in assay [4] is 110% (inactive); in assay [5], 112% (inactive); in assay [5] (setting [6]) it was 105%; in assay [5] (setting [7]), 107%.
For `COC(=O)c1ccccc1NC(=O)c1nc(S(=O)(=O)Cc2ccccc2)ncc1Cl`, the GFP response vs DMSO was 102% (inactive) in assay [1], 101% in assay [1] (setting [6]), 102% in assay [1] (setting [7]) and 100% (inactive) in assay [3]. The figures for the GFP response relative to DMSO in assay [2], in assay [2] (setting [8]) and in assay [2] (setting [9]) were 89% (inactive), 92.5% and 92.1%, respectively. Further, the GFP response, % of DMSO in assay [4] is 97.8% (inactive); in assay [5], 104% (inactive); in assay [5] (setting [6]) it was 101%; in assay [5] (setting [7]), 103%.
Turning to `O=C(Nc1cc(Sc2ccccn2)cc([N+](=O)[O-])c1)c1cccc(Cl)c1`, the GFP response vs DMSO in assay [1] is 96.9% (inactive); in assay [1] (setting [6]), 95.3%; in assay [1] (setting [7]), 96.3%; in assay [3], 106% (inactive). Besides, the GFP response relative to DMSO in assay [2] was 102% (inactive); in assay [2] (setting [8]), 104%; in assay [2] (setting [9]), 104%. Also, the GFP response, % of DMSO was 103% (inactive) in assay [4], 88.9% (inactive) in assay [5], 86.9% in assay [5] (setting [6]) and 89.3% in assay [5] (setting [7]).
Regarding `O=C(COc1c(Br)cc(Br)c2cccnc12)N1CCc2ccccc2C1`, the GFP response vs DMSO in assay [1] is 98.2% (inactive); in assay [1] (setting [6]), 97.8%; in assay [1] (setting [7]) it was 97.2%; in assay [3] it was 112% (inactive). Further, the GFP response relative to DMSO in assay [2] is 140% (inactive); in assay [2] (setting [8]), 124%; in assay [2] (setting [9]), 144%. For the same compound, the GFP response, % of DMSO in assay [4] was 93.2% (inactive); in assay [5], 101% (inactive); in assay [5] (setting [6]), 102%; in assay [5] (setting [7]), 95.6%.
`CCc1nnc(NC(=O)c2ccc(S(=O)(=O)N(CC)Cc3ccccc3)cc2)o1`: the GFP response vs DMSO in assay [1] was 98.4% (inactive); in assay [1] (setting [6]), 97.8%; in assay [1] (setting [7]), 98.8%; in assay [3], 102% (inactive). The GFP response relative to DMSO in assay [2] was 102% (inactive); in assay [2] (setting [8]), 105%; in assay [2] (setting [9]), 99.5%. For the same compound, the GFP response, % of DMSO in assay [4] is 101% (inactive); in assay [5], 105% (inactive); in assay [5] (setting [6]), 106%; in assay [5] (setting [7]) it was 104%.
Regarding `COC(=O)c1ccc(/C=C/C(=O)c2cccc(OC)c2)cc1`, the GFP response vs DMSO in assay [1] was 104% (inactive); in assay [1] (setting [6]), 102%; in assay [1] (setting [7]), 103%; in assay [3] it was 105% (inactive). Moreover, the GFP response relative to DMSO is 117% (inactive) in assay [2], 112% in assay [2] (setting [8]) and 116% in assay [2] (setting [9]). Further, the GFP response, % of DMSO in assay [4] was 101% (inactive); in assay [5] it was 103% (inactive); in assay [5] (setting [6]), 101%; in assay [5] (setting [7]) it was 102%.
